Source: ChEMBL document CHEMBL4038284, “Synthesis of novel quinoline-based 4,5-dihydro-1H-pyrazoles as potential anticancer, antifungal, antibacterial and antiprotozoal agents” (Eur J Med Chem, 2017)
In brackets after ≈: the same amount, converted by molar mass.

Assays:
[1] = system: Cryptococcus neoformans; test: Growth inhibition of Cryptococcus neoformans ATCC 32264 at 3.4 ug/ml incubated for 48 hrs under dark condition by broth microdilution method relative to control; format: functional; settings: ATCC 32264, 48 h, read-out: GI
[2] = system: Klebsiella pneumoniae; test: Antibacterial activity against ESBL positive Klebsiella pneumoniae ATCC 700603 after 24 hrs by resazurin dye based microdilution assay; format: functional; settings: Klebsiella pneumoniae, 700603, 24 h
In short: (§1)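 MIC taken as the lowest concentration giving visible inhibition and/or by resazurin (1 mg/mL). Gentamicin was the control. Run in duplicate, repeated at least three times.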

[3] = system: Cryptococcus neoformans; test: Growth inhibition of Cryptococcus neoformans ATCC 32264 at 15.62 ug/ml incubated for 48 hrs under dark condition by broth microdilution method relative to control; format: functional; settings: ATCC 32264, 48 h, read-out: GI
In short: (§2)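 CLSI M27-A3 broth microdilution in RPMI-1640, DMSO ≤1%. Inoculum 1-5 × 10^3 CFU/mL. Incubated 48 h at 30 °C, dark. % inhibition = 100 − (OD405 test − sterility control)/(OD405 growth control − sterility control), with growth and sterility control wells. Triplicate.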

[4] = system: Cryptococcus neoformans; test: Growth inhibition of Cryptococcus neoformans ATCC 32264 at 250 ug/ml incubated for 48 hrs under dark condition by broth microdilution method relative to control; format: functional; settings: ATCC 32264, 48 h, read-out: GI; in short: as §2
[5] = system: Candida albicans; test: Growth inhibition of Candida albicans ATCC 10231 at 125 ug/ml incubated for 48 hrs under dark condition by broth microdilution method relative to control; format: functional; settings: ATCC 10231, 48 h, read-out: GI; in short: as §2
[6] = system: Candida albicans; test: Growth inhibition of Candida albicans ATCC 10231 at 62.5 ug/ml incubated for 48 hrs under dark condition by broth microdilution method relative to control; format: functional; settings: ATCC 10231, 48 h, read-out: GI; in short: as §2
[7] = system: Staphylococcus aureus; test: Antibacterial activity against methicillin-sensitive Staphylococcus aureus ATCC 25923 after 24 hrs by resazurin dye based microdilution assay; format: functional; settings: ATCC 25923, 24 h; in short: as §1
[8] = system: Cryptococcus neoformans; test: Antifungal activity against Cryptococcus neoformans ATCC 32264 incubated for 48 hrs under dark condition by broth microdilution method; format: functional; settings: ATCC 32264, 48 h
In short: (§3)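 CLSI M27-A3 broth microdilution in RPMI-1640, DMSO ≤1%, compounds at 250-0.98 µg/mL final. Inoculum 1-5 × 10^3 CFU/mL. Incubated 48 h at 30 °C in a moist dark chamber, read at OD405. MIC80 and MIC50 taken from % inhibition dose-response curves (mean ± SEM, triplicate). Amphotericin B was the positive control.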

[9] = system: Neisseria gonorrhoeae; test: Antibacterial activity against beta lactamase positive Neisseria gonorrhoeae ATCC 31426 by oxidase test; format: functional
In short: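 Agar dilution MIC on GC agar with 1% isovitalex containing increasing compound concentrations. Plates inoculated with about 1×10^4 CFU (5 µL). MIC is the lowest concentration that inhibited growth, with growth confirmed by oxidase test. Run in duplicate, repeated at least three times.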

[10] = system: Candida albicans; test: Growth inhibition of Candida albicans ATCC 10231 at 31.25 ug/ml incubated for 48 hrs under dark condition by broth microdilution method relative to control; format: functional; settings: ATCC 10231, 48 h, read-out: GI; in short: as §2
[11] = system: Candida albicans; test: Growth inhibition of Candida albicans ATCC 10231 at 3.4 ug/ml incubated for 48 hrs under dark condition by broth microdilution method relative to control; format: functional; settings: ATCC 10231, 48 h, read-out: GI
[12] = system: Cryptococcus neoformans; test: Growth inhibition of Cryptococcus neoformans ATCC 32264 at 7.8 ug/ml incubated for 48 hrs under dark condition by broth microdilution method relative to control; format: functional; settings: ATCC 32264, 48 h, read-out: GI; in short: as §2
[13] = system: Leishmania panamensis; test: Antileshmanial activity against EpiR/GFP fused Leishmania panamensis MHOM/CO/87/UA140 intracellular amastigotes infected in human […] cells after 72 hrs by flow cytometric method; format: functional, cell-based; settings: MHOM/CO/87/UA140, 72 h
In short: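 PMA-treated U-937 cells (3 × 10^5 cells/mL) infected with stationary-phase GFP L. panamensis promastigotes (15:1), 3 h at 34 °C, then washed. After 24 h, compounds added at 50, 12.5, 3.125 and 0.78 µg/mL for 72 h at 37 °C. EC50 by Probit; triplicate, two experiments.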

[14] = system: Trypanosoma cruzi; test: Antitrypanosomal activity against Trypanosoma cruzi Tulahuen intracellular amastigote harboring LacZ infected in human U937 cells after 72 hrs by CPRG/Nonidet reagent based spectrophotometric method; format: functional, cell-based; settings: U-937, 72 h
In short: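 U-937 cells at 2.5 × 10^5 cells/mL in RPMI-1640 with 10% serum and 0.1 µg/mL PMA were infected with β-galactosidase-transfected Tulahuen epimastigotes at 5 parasites per cell. Infected cells were exposed to 50, 12.5, 3.125 and 0.78 µg/mL for 72 h. CPRG (100 uM) and 0.1% Nonidet P-40 were added for 3 h, read at 570 nm. EC50 by Probit. Triplicate, at least two experiments; benznidazole as reference.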

[15] = system: Cryptococcus neoformans; test: Growth inhibition of Cryptococcus neoformans ATCC 32264 at 31.25 ug/ml incubated for 48 hrs under dark condition by broth microdilution method relative to control; format: functional; settings: ATCC 32264, 48 h, read-out: GI; in short: as §2
[16] = system: Pseudomonas aeruginosa; test: Antibacterial activity against Pseudomonas aeruginosa ATCC 27853 after 24 hrs by resazurin dye based microdilution assay; format: functional; settings: ATCC 27853, 24 h; in short: as §1
[17] = system: Candida albicans; test: Growth inhibition of Candida albicans ATCC 10231 at 15.62 ug/ml incubated for 48 hrs under dark condition by broth microdilution method relative to control; format: functional; settings: ATCC 10231, 48 h, read-out: GI; in short: as §2
[18] = system: Candida albicans; test: Growth inhibition of Candida albicans ATCC 10231 at 7.8 ug/ml incubated for 48 hrs under dark condition by broth microdilution method relative to control; format: functional; settings: ATCC 10231, 48 h, read-out: GI; in short: as §2
[19] = system: Klebsiella pneumoniae; test: Antibacterial activity against carbapenemase positive Klebsiella pneumoniae BAA 1705 after 24 hrs by resazurin dye based microdilution assay; format: functional; settings: BAA 1705, 24 h; in short: as §1
[20] = system: Plasmodium falciparum; test: Antiplasmodial activity against chloroquine-sensitive Plasmodium falciparum 3D7 assessed as reduction in parasitic LDH activity after 48 hrs by Malstat reagent based […] method; format: functional; settings: 3D7, 48 h
In short: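 Unsynchronized P. falciparum 3D7 at 0.5% parasitemia and 1% hematocrit in RPMI with 3% Albumax II. Exposed to 100, 25, 6.25 and 1.56 µg/mL for 48 h at 37 °C under 90% N2/5% CO2/5% O2. After three freeze-thaw cycles, LDH measured with Malstat and NBT/PES, 1 h in the dark, read at 650 nm. IC50 by Probit; triplicate, ≥2 experiments.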

[21] = system: Candida albicans; test: Antifungal activity against Candida albicans ATCC 10231 incubated for 48 hrs under dark condition by broth microdilution method; format: functional; settings: ATCC 10231, 48 h; in short: as §3
[22] = system: Staphylococcus aureus; test: Antibacterial activity against vancomycin-intermediate Staphylococcus aureus after 24 hrs by resazurin dye based microdilution assay; format: functional; in short: as §1
[23] = system: Cryptococcus neoformans; test: Growth inhibition of Cryptococcus neoformans ATCC 32264 at 62.5 ug/ml incubated for 48 hrs under dark condition by broth microdilution method relative to control; format: functional; settings: ATCC 32264, 48 h, read-out: GI; in short: as §2
[24] = system: Candida albicans; test: Growth inhibition of Candida albicans ATCC 10231 at 250 ug/ml incubated for 48 hrs under dark condition by broth microdilution method relative to control; format: functional; settings: ATCC 10231, 48 h, read-out: GI; in short: as §2
[25] = system: U-937; test: Cytotoxicity against human U937 cells after 72 hrs by MTT assay; format: cell-based; settings: u-937, 72 h
In short: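 Exponentially growing U-937 at 1 × 10^5 cells/mL in RPMI-1640 with 10% FBS were exposed to 200, 50, 12.5 and 3.125 µg/mL for 72 h at 37 °C, 5% CO2. MTT for 3 h, stopped with isopropanol/SDS, formazan read at 570 nm, blank-corrected. LC50 by Probit from % viability against untreated cells. Triplicate, at least two independent experiments.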

[26] = system: Staphylococcus aureus; test: Antibacterial activity against methicillin-resistant Staphylococcus aureus ATCC 43300 after 24 hrs by resazurin dye based microdilution assay; format: functional; settings: ATCC 43300, 24 h
In short: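 Broth microdilution in Mueller Hinton broth, inoculum 5 × 10^5 – 8 × 10^5. Compound stocks diluted in MHB with 5% DMSO and 0.1% Tween 80. Incubation 24 h at 35-37 °C. MIC is the lowest concentration with visible growth inhibition and/or by resazurin (1 mg/mL) read-out. Gentamicin as control. Run in duplicate, replicated at least three times.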

[27] = system: Escherichia coli; test: Antibacterial activity against Escherichia coli ATCC 25922 after 24 hrs by resazurin dye based microdilution assay; format: functional; settings: ATCC 25922, 24 h; in short: as §1
[28] = system: Cryptococcus neoformans; test: Growth inhibition of Cryptococcus neoformans ATCC 32264 at 125 ug/ml incubated for 48 hrs under dark condition by broth microdilution method relative to control; format: functional; settings: ATCC 32264, 48 h, read-out: GI; in short: as §2

Row | Compound | inhibition of growth at 3.4 µg/mL [1] [%] | MIC [2] [µg/mL] | inhibition of growth at 15.62 µg/mL [3] [%] | inhibition of growth at 250 µg/mL [4] [%] | inhibition of growth at 125 µg/mL [5] [%] | inhibition of growth at 62.5 µg/mL [6] [%] | MIC [7] [µg/mL] | MIC50 [8] [µg/mL] | MIC80 [8] [µg/mL] | MIC [9] [µg/mL] | inhibition of growth at 31.25 µg/mL [10] [%] | inhibition of growth at 3.4 µg/mL [11] [%] | inhibition of growth at 7.8 µg/mL [12] [%] | EC50 [13] [µg/mL] | EC50 [14] [µg/mL] | inhibition of growth at 31.25 µg/mL [15] [%] | MIC [16] [µg/mL] | inhibition of growth at 15.62 µg/mL [17] [%] | inhibition of growth at 7.8 µg/mL [18] [%] | MIC [19] [µg/mL] | also measured
1 | O=C(/C=C/c1cccc(Nc2ccnc3cc(Cl)ccc23)c1)c1ccccc1 | 17.9 | > 1000 | 32.3 | 100 | 36.7 | 36.2 | > 1000 | 31.2 (≈ 81.2 µM) | 62.5 (≈ 162 µM) | > 1000 | 31.7 | 21.5 | 25.6 | 2.54 (≈ 6.6 µM) | > 0.8 | 52.5 | > 1000 | 27.7 | 25.2 | > 1000 | EC50 [20]: 10.3 µg/mL (≈ 26.7 µM); MIC50 [21]: ≥ 250 µg/mL; MIC80 [21]: ≥ 250 µg/mL; MIC [22]: > 1000 µg/mL; inhibition of growth at 62.5 µg/mL [23]: 80.8%; inhibition of growth at 250 µg/mL [24]: 43.5%; LC50 [25]: 1.5 µg/mL (≈ 3.9 µM); MIC [26]: > 1000 µg/mL; MIC [27]: > 1000 µg/mL; inhibition of growth at 125 µg/mL [28]: 89.5%
2 | Cc1ccc(C(=O)/C=C/c2cccc(Nc3ccnc4cc(Cl)ccc34)c2)cc1 | 41.4 | > 1000 | 93.7 | 100 | 53.1 | 45.4 | > 1000 | 7.8 (≈ 19.6 µM) | 15.6 (≈ 39.2 µM) | > 1000 | 39.6 | 27.2 | 71.8 | 1.2 (≈ 3.01 µM) | > 1 | 100 | > 1000 | 36.6 | 30.6 | > 1000 | EC50 [20]: 10.3 µg/mL (≈ 25.7 µM); MIC50 [21]: 125 µg/mL (≈ 313 µM); MIC80 [21]: ≥ 250 µg/mL; MIC [22]: > 1000 µg/mL; inhibition of growth at 62.5 µg/mL [23]: 100%; inhibition of growth at 250 µg/mL [24]: 63.6%; LC50 [25]: 2 µg/mL (≈ 5.01 µM); MIC [26]: > 1000 µg/mL; MIC [27]: > 1000 µg/mL; inhibition of growth at 125 µg/mL [28]: 100%
3 | COc1ccc(C2=NN(C(C)=O)C(c3cccc(Nc4ccnc5cc(Cl)ccc45)c3)C2)cc1 (stereo not given) | 4.82 | > 1000 | 13.9 | 72.2 | 33.4 | 20.4 | > 1000 | 250 (≈ 531 µM) | ≥ 250 | > 1000 | 16.9 | 6.14 | 7.99 | 2.98 (≈ 6.33 µM) | 3.44 (≈ 7.3 µM) | 20.2 | > 1000 | 14.2 | 7.64 | > 1000 | EC50 [20]: 13.8 µg/mL (≈ 29.3 µM); MIC50 [21]: ≥ 250 µg/mL; MIC80 [21]: ≥ 250 µg/mL; MIC [22]: > 1000 µg/mL; inhibition of growth at 62.5 µg/mL [23]: 22.4%; inhibition of growth at 250 µg/mL [24]: 37.5%; LC50 [25]: 4.9 µg/mL (≈ 10.4 µM); MIC [26]: > 1000 µg/mL; MIC [27]: > 1000 µg/mL; inhibition of growth at 125 µg/mL [28]: 45%
